{"source": "paper PMC5412920", "about": "(Journal of Clinical Pharmacology, 2016)", "key": {"[1]": {"type": "in vivo, human", "conditions": "for AUCu, geometric least-squares mean / Cmax,u, geometric least-squares mean / AUCu / Cmax,u: unbound"}, "[2]": {"experiment": "Renal impairment study: excretion in urine and blood dialysate", "type": "in vivo, human", "procedure,_shortened": "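Subjects were ESRD patients on haemodialysis or healthy subjects with creatinine clearance >80 mL/min, each given 50 mg orally while fasted. ESRD patients were dosed once after dialysis and, after a washout of ≥7 days, once 1 h before dialysis. Urine was collected predose and in intervals to 72 h. Dialysate spot samples were taken every 30 min, and parameters were derived by the area under the excretion rate curve method. Analysis was by LC-MS/MS.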"}, "[3]": {"type": "in vivo, human", "conditions": "for tmax / half-life: human, plasma, oral; for tmax: median (min-max); for half-life: arithmetic mean (SD); for AUCu/dose, geometric least-squares mean / Cmax,u/dose, geometric least-squares mean: unbound"}, "[4]": {"experiment": "Hepatic impairment study: excretion in urine", "type": "in vivo, human", "procedure,_shortened": "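Urine from hepatic-impairment and healthy subjects was collected at −12 to 0 h predose, then 0–6, 6–12, 12–24, 24–36 and 36–48 h, and every 24 h to 120 h after a single oral dose. Dosing followed an overnight fast, with fasting until 4 h postdose. Analytes were measured by LC-MS/MS (positive electrospray, MRM) against carbon-13 internal standards.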"}, "[5]": {"experiment": "Unbound fraction in plasma", "type": "in vitro ADME, human", "conditions": "human, plasma, oral, fu,av, hepatic impairment study, median (min-max)", "procedure,_shortened": "(§1)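 Unbound fraction was measured in human plasma by ultrafiltration after a single oral dose. Ultrafiltrate was analysed by LC-MS/MS in MRM mode with carbon-13 internal standards. Within each subject, the mean percentage unbound from 3 results was applied to all of that subject's samples to give the average fraction unbound (fu,av).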"}, "plasma proteins": {"test_system": "plasma proteins", "experiment": "Unbound fraction in plasma", "type": "in vitro ADME, human", "procedure,_shortened": "as §1"}, "[6]": {"experiment": "Renal impairment study: safety and tolerability", "type": "in vivo, human", "procedure,_shortened": "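In the renal-impairment study, adverse events were recorded from screening until follow-up and coded by System Organ Class and preferred term (MedDRA 17.0). Vital signs, ECGs and clinical laboratory tests were also recorded. All subjects received a single fasted oral 50 mg dose. Healthy subjects returned for follow-up 3–7 days later.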"}, "[7]": {"experiment": "Hepatic impairment study: safety and tolerability", "type": "in vivo, human", "procedure,_shortened": "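Adverse events were collected from screening until follow-up at 7–14 days postdose and coded by System Organ Class and preferred term (MedDRA 17.0). Vital signs, ECGs and clinical laboratory tests were also recorded. Single fasted oral doses were 50 mg (mild), 50 or 25 mg (moderate), 20 mg (severe Child-Pugh) and 50 mg (healthy).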"}, "[8]": {"conditions": "cited from earlier work"}, "MEK1": {"test_system": "MEK1", "conditions": "cited from earlier work"}, "[9]": {"conditions": "healthy subjects, 50 mg, geometric mean (gCV%)"}, "[10]": {"conditions": "ESRD, treatment period 1 (50 mg after dialysis), geometric mean (gCV%)"}, "[11]": {"conditions": "moderate hepatic impairment, 50 or 25 mg"}, "[12]": {"conditions": "severe hepatic impairment, 20 mg"}, "[13]": {"conditions": "non-Asian patients, 75 mg twice daily, used as exposure limit"}}, "note": "Where two headings read alike, the source gives them in different places.", "data": [{"smiles": "Cn1cnc2c(F)c(Nc3ccc(Br)cc3Cl)c(C(=O)NOCCO)cc21", "note": "[Selumetinib]", "values": [{"measurement": "AUC lower in the ESRD group (dosed post dialysis) vs healthy subjects", "setting": "[1]; 50 mg", "value": 28, "unit": "%"}, {"measurement": "AUC lower when dosed before vs after dialysis", "setting": "[1]; ESRD, 50 mg", "value": 17, "unit": "%"}, {"measurement": "Cmax lower when dosed before vs after dialysis", "setting": "[1]; ESRD, 50 mg", "value": 30, "unit": "%"}, {"measurement": "CL/F", "setting": "[1]; [9]", "value": 19.1, "unit": "L/h"}, {"measurement": "Cmax", "setting": "[1]; human, plasma, oral, 50 mg, Cmax, healthy subjects, geometric mean (gCV%)", "value": 863, "unit": "ng/mL"}, {"measurement": "half-life", "setting": "[1]; human, plasma, oral, 50 mg, t1/2, healthy subjects, arithmetic mean (SD)", "value": 7.34, "unit": "h"}, {"measurement": "AUCu, geometric least-squares mean", "setting": "[1]; ESRD, treatment period 1", "value": 10.25, "unit": "ng·h/mL"}, {"measurement": "Cmax,u, geometric least-squares mean", "setting": "[1]; ESRD, treatment period 1", "value": 3.95, "unit": "ng/mL"}, {"measurement": "AUCu", "setting": "[1]; [10]", "value": "10.3 (20.1) ng·h/mL"}, {"measurement": "Cmax,u", "setting": "[1]; [10]", "value": "3.95 (34.7) ng/mL"}, {"measurement": "AUCu, geometric least-squares mean", "setting": "[1]; healthy subjects", "value": 10.55, "unit": "ng·h/mL"}, {"measurement": "Cmax,u, geometric least-squares mean", "setting": "[1]; healthy subjects", "value": 3.48, "unit": "ng/mL"}, {"measurement": "AUCu", "setting": "[1]; [9]", "value": "10.6 (23.0) ng·h/mL"}, {"measurement": "Cmax,u", "setting": "[1]; [9]", "value": "3.48 (42.5) ng/mL"}, {"measurement": "dose excreted in dialysate", "setting": "[2]; ESRD, dosed 1 h before dialysis", "value": 0.92, "unit": "%"}, {"measurement": "fraction excreted in urine", "setting": "[2]; healthy subjects, 50 mg", "value": 0.49, "unit": "%"}, {"measurement": "clearance", "setting": "[2]; human, blood dialysate, oral, 50 mg", "value": 9.63, "unit": "mL/min"}, {"measurement": "dialysis clearance in ESRD as percentage of CL/F in the healthy subjects group", "setting": "[2]; in vivo", "value": "approximately 3%"}, {"measurement": "AUC/dose, geometric least-squares mean", "setting": "[3]; healthy subjects, 50 mg", "value": 53.64, "unit": "ng·h/mL/mg"}, {"measurement": "Cmax/dose, geometric least-squares mean", "setting": "[3]; healthy subjects, 50 mg", "value": 18.88, "unit": "ng/mL/mg"}, {"measurement": "tmax", "setting": "[3]; 20 mg, severe hepatic impairment", "value": 1, "unit": "h"}, {"measurement": "half-life", "setting": "[3]; 50 mg, t1/2, healthy subjects", "value": 8.02, "unit": "h"}, {"measurement": "half-life", "setting": "[3]; 50 mg, t1/2, mild hepatic impairment", "value": 7.72, "unit": "h"}, {"measurement": "half-life", "setting": "[3]; 50 mg, t1/2, moderate hepatic impairment, 50 mg dose only", "value": 9.92, "unit": "h"}, {"measurement": "tmax", "setting": "[3]; 50 mg, healthy subjects", "value": 1, "unit": "h"}, {"measurement": "tmax", "setting": "[3]; 50 mg, mild hepatic impairment", "value": 1.25, "unit": "h"}, {"measurement": "tmax", "setting": "[3]; 50 mg, moderate hepatic impairment, 50 mg dose only", "value": 1, "unit": "h"}, {"measurement": "AUC/dose lower than in healthy subjects", "setting": "[3]; mild hepatic impairment", "value": 14, "unit": "%"}, {"measurement": "Cmax/dose lower than in healthy subjects", "setting": "[3]; mild hepatic impairment", "value": 22, "unit": "%"}, {"measurement": "AUC/dose, geometric least-squares mean", "setting": "[3]; mild hepatic impairment, 50 mg", "value": 45.93, "unit": "ng·h/mL/mg"}, {"measurement": "Cmax/dose, geometric least-squares mean", "setting": "[3]; mild hepatic impairment, 50 mg", "value": 14.82, "unit": "ng/mL/mg"}, {"measurement": "AUC/dose higher than in healthy subjects", "setting": "[3]; moderate hepatic impairment", "value": 59, "unit": "%"}, {"measurement": "Cmax/dose higher than in healthy subjects", "setting": "[3]; moderate hepatic impairment", "value": 25, "unit": "%"}, {"measurement": "AUC/dose, geometric least-squares mean", "setting": "[3]; [11]", "value": 85.11, "unit": "ng·h/mL/mg"}, {"measurement": "Cmax/dose, geometric least-squares mean", "setting": "[3]; [11]", "value": 23.57, "unit": "ng/mL/mg"}, {"measurement": "AUC/dose higher than in healthy subjects", "setting": "[3]; severe hepatic impairment", "value": 57, "unit": "%"}, {"measurement": "AUC/dose, geometric least-squares mean", "setting": "[3]; [12]", "value": 84.29, "unit": "ng·h/mL/mg"}, {"measurement": "Cmax/dose, geometric least-squares mean", "setting": "[3]; [12]", "value": 18.53, "unit": "ng/mL/mg"}, {"measurement": "AUCu/dose, geometric least-squares mean", "setting": "[3]; healthy subjects, 50 mg", "value": 0.1837, "unit": "ng·h/mL/mg"}, {"measurement": "Cmax,u/dose, geometric least-squares mean", "setting": "[3]; healthy subjects, 50 mg", "value": 0.06473, "unit": "ng/mL/mg"}, {"measurement": "AUCu/dose, geometric least-squares mean", "setting": "[3]; mild hepatic impairment, 50 mg", "value": 0.1271, "unit": "ng·h/mL/mg"}, {"measurement": "Cmax,u/dose, geometric least-squares mean", "setting": "[3]; mild hepatic impairment, 50 mg", "value": 0.04094, "unit": "ng/mL/mg"}, {"measurement": "AUCu/dose, geometric least-squares mean", "setting": "[3]; [11]", "value": 0.2585, "unit": "ng·h/mL/mg"}, {"measurement": "Cmax,u/dose, geometric least-squares mean", "setting": "[3]; [11]", "value": 0.07165, "unit": "ng/mL/mg"}, {"measurement": "AUCu/dose, geometric least-squares mean", "setting": "[3]; [12]", "value": 0.5828, "unit": "ng·h/mL/mg"}, {"measurement": "Cmax,u/dose, geometric least-squares mean", "setting": "[3]; [12]", "value": 0.1280, "unit": "ng/mL/mg"}, {"measurement": "dose excreted in urine", "setting": "[4]; healthy subjects, 50 mg", "value": 0.44, "unit": "%"}, {"measurement": "dose excreted in urine", "setting": "[4]; mild hepatic impairment, 50 mg", "value": 0.46, "unit": "%"}, {"measurement": "dose excreted in urine", "setting": "[4]; moderate hepatic impairment", "value": 0.50, "unit": "%"}, {"measurement": "dose excreted in urine", "setting": "[4]; [12]", "value": 0.90, "unit": "%"}, {"measurement": "fraction unbound", "setting": "[5]; 20 mg, severe impairment", "value": 0.0065}, {"measurement": "fraction unbound", "setting": "[5]; 50 mg, healthy subjects", "value": 0.0035}, {"measurement": "fraction unbound", "setting": "[5]; 50 mg, mild impairment", "value": 0.0028}, {"measurement": "fraction unbound", "setting": "[5]; 50 mg, moderate impairment, 50 mg dose only", "value": 0.003}, {"measurement": "difference of unbound fraction compared with healthy subjects", "setting": "plasma proteins; hepatic impairment study, mild or moderate impairment", "value": "≤ 20", "unit": "%"}, {"measurement": "increase in the unbound fraction compared with healthy subjects", "setting": "plasma proteins; hepatic impairment study, severe impairment", "value": "~90", "unit": "%"}, {"measurement": "fraction unbound", "setting": "plasma proteins; human, plasma, oral, 50 mg, fu,av, renal impairment study, healthy subjects, median (min-max)", "value": 0.004}, {"measurement": "AEs reported", "setting": "[6]; healthy subjects, 50 mg", "value": "No AEs were reported"}, {"measurement": "tolerability", "setting": "[6]; single oral dose 50 mg", "value": "well tolerated"}, {"measurement": "most frequently reported AEs, diarrhea and vomiting, each", "setting": "[7]; all 32 subjects (N = 2 each)", "value": 6.3, "unit": "%"}, {"measurement": "subjects reporting at least 1 AE", "setting": "[7]; all 32 subjects, mild or moderate severity", "value": 15.6, "unit": "%"}, {"measurement": "tolerability", "setting": "[7]; single oral dose 20-50 mg", "value": "well tolerated"}, {"measurement": "dose linearity of pharmacokinetics", "setting": "[8]; healthy volunteers", "value": "linear pharmacokinetics up to 75 mg"}, {"measurement": "mean steady-state AUC(0-12)", "setting": "[8]; [13]", "value": 4736, "unit": "ng·h/mL"}, {"measurement": "mean steady-state Cmax", "setting": "[8]; [13]", "value": 1307, "unit": "ng/mL"}]}, {"smiles": "Cn1cnc2c(F)c(Nc3ccc(Br)cc3Cl)c(C(N)=O)cc21", "note": "[selumetinib amide]", "values": [{"measurement": "plasma concentrations", "setting": "[1]; renal impairment study, largely below the lower limit of quantification", "value": "< 2", "unit": "ng/mL"}, {"measurement": "plasma concentrations", "setting": "[3]; hepatic impairment study, largely below the lower limit of quantification", "value": "< 2", "unit": "ng/mL"}, {"measurement": "less active than selumetinib", "setting": "MEK1", "value": "up to 50 fold"}]}]}
